The source made the active and inactive calls. The calls are words filed in the database; no cut-off is given here.
Test system: not listed separately
Assay: Microsomal stability in human liver microsomes assessed as parent compound remaining measured after 1 hr in presence of NADPH by UHPLC-MS analysis
Assay type: ADME, Microsome
Conditions: read-out: Stability
Procedure, shortened: (§1)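 Test compound incubated with human or mouse liver microsomes. Percent remaining at 1 h reported as the average of three values.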

| Structure (SMILES) | remaining at 1 h |
| --- | --- |
| C[C@@H]1CC(=O)NN=C1c1ccc(-c2cncnc2)cc1 | 83% |
| CCN(CC)c1ccc(C2=NNC(=O)CC2C)cc1 (racemic) | 89% |
| CC1CC(=O)NN=C1c1ccc(N2CCOCC2)c(F)c1 (racemic) | 109% |
| CC1CC(=O)NN=C1c1ccc(N2CCOCC2)cc1 (racemic) | 94% |
| C[C@@H]1CC(=O)NN=C1c1ccc(Cl)cc1 | 81% |
| CC1CC(=O)NN=C1c1ccc(F)c(F)c1 (racemic) | 108% |
| CCN(CC)c1ccc(C2=NNC(=O)CC2C)cc1[N+](=O)[O-] (centres undefined) | 95% |

Test system: not listed separately
Assay: Selectivity ratio, ratio of IC50 for human PDE3B to EC50 for cytotoxicity against human HeLa cells
Conditions: not given

| Structure (SMILES) | Ratio IC50/EC50 |
| --- | --- |
| C[C@@H]1CC(=O)NN=C1c1ccc(Cl)c(Cl)c1 | 2.4 |
| CC1CC(=O)NN=C1c1ccc(N2CCOCC2)cc1 (racemic) | 2.4 |
| C[C@@H]1CC(=O)NN=C1c1ccc(N2CCN(C)CC2)cc1 | 2.4 |
| CC(=O)Nc1ccc(C2=NNC(=O)C[C@H]2C)cc1Cl | 0.38 |

Test system: HCT-116
Assay: Cytotoxicity against human HCT-116 cells assessed as cell growth inhibition upto 10 uM measured after 48 hrs by […] reagent based assay
Assay type: functional
Conditions: not given
Procedure, shortened: (§2)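 Counterscreen viability assay in HCT116 colorectal cancer cells and IMR90 normal lung fibroblasts, run alongside DNMDP-sensitive lines.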

| Structure (SMILES) | Activity |
| --- | --- |
| C[C@@H]1CC(=O)NN=C1c1ccc(-c2cncnc2)cc1 | inactive |
| CC1CC(=O)NN=C1c1ccc(N2CCOCC2)cc1 (racemic) | inactive |
| C[C@@H]1CC(=O)NN=C1c1ccc(Cl)cc1 | inactive |
| CCN(CC)c1ccc(C2=NNC(=O)CC2C)cc1[N+](=O)[O-] (centres undefined) | inactive |

Test system: not listed separately
Assay: Plasma protein binding in mouse incubated for 5 hrs by UPLC-MS method
Assay type: ADME, cell-free
Conditions: read-out: PPB (converted)
Procedure, shortened: (§3)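 Plasma protein binding, human and mouse, reported as % bound, average of three values.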

| Structure (SMILES) | fraction unbound at 5 h |
| --- | --- |
| C[C@@H]1CC(=O)NN=C1c1ccc(-c2cncnc2)cc1 | 0.46 |
| CCN(CC)c1ccc(C2=NNC(=O)CC2C)cc1 (racemic) | 0.1 |
| CC1CC(=O)NN=C1c1ccc(N2CCOCC2)c(F)c1 (racemic) | 0.45 |
| CC1CC(=O)NN=C1c1ccc(N2CCOCC2)cc1 (racemic) | 0.58 |
| C[C@@H]1CC(=O)NN=C1c1ccc(Cl)cc1 | 0.19 |
| CC1CC(=O)NN=C1c1ccc(F)c(F)c1 (racemic) | 0.48 |
| CCN(CC)c1ccc(C2=NNC(=O)CC2C)cc1[N+](=O)[O-] (centres undefined) | 0.08 |

Test system: not listed separately
Assay: Stability in human plasma assessed as parent compound remaining after 5 hrs
Assay type: ADME, cell-free
Conditions: read-out: Stability
Procedure, shortened: (§4)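 Human or mouse plasma incubation. Percent parent remaining at 5 h, average of three values.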

| Structure (SMILES) | remaining at 5 h |
| --- | --- |
| C[C@@H]1CC(=O)NN=C1c1ccc(-c2cncnc2)cc1 | 104% |
| CCN(CC)c1ccc(C2=NNC(=O)CC2C)cc1 (racemic) | 104% |
| CC1CC(=O)NN=C1c1ccc(N2CCOCC2)c(F)c1 (racemic) | 80% |
| CC1CC(=O)NN=C1c1ccc(N2CCOCC2)cc1 (racemic) | 87% |
| C[C@@H]1CC(=O)NN=C1c1ccc(Cl)cc1 | 93% |
| CC1CC(=O)NN=C1c1ccc(F)c(F)c1 (racemic) | 93% |
| CCN(CC)c1ccc(C2=NNC(=O)CC2C)cc1[N+](=O)[O-] (centres undefined) | 85% |

Test system: SK-MEL3
Assay: Cytotoxicity against human SK-MEL3 cells assessed as cell growth inhibition upto 10 uM measured after 48 hrs by […] reagent based assay
Assay type: functional
Conditions: SK-MEL3, 48 h

| Structure (SMILES) | EC50 |
| --- | --- |
| C[C@@H]1CC(=O)NN=C1c1ccc(Cl)c(Cl)c1 | 5.6 nM |
| CC1CC(=O)NN=C1c1ccc(N2CCOCC2)cc1 (racemic) | 11 nM |
| C[C@@H]1CC(=O)NN=C1c1ccc(Cl)cc1 | 29 nM |
| C[C@@H]1CC(=O)NN=C1c1ccc(N2CCN(C)CC2)cc1 | 684 nM |
| CC(=O)Nc1ccc(C2=NNC(=O)C[C@H]2C)cc1Cl | 31 nM |
| CCN(CC)c1ccc(C2=NNC(=O)CC2C)cc1[N+](=O)[O-] (centres undefined) | 12 nM |

Molecular target: cGMP-inhibited 3',5'-cyclic phosphodiesterase 3B (Homo sapiens, UniProt Q13370)
Assay: Inhibition of human recombinant PDE3B
Conditions: not given

cGMP-inhibited 3',5'-cyclic phosphodiesterase 3B, sequence (Q13370 whole entry): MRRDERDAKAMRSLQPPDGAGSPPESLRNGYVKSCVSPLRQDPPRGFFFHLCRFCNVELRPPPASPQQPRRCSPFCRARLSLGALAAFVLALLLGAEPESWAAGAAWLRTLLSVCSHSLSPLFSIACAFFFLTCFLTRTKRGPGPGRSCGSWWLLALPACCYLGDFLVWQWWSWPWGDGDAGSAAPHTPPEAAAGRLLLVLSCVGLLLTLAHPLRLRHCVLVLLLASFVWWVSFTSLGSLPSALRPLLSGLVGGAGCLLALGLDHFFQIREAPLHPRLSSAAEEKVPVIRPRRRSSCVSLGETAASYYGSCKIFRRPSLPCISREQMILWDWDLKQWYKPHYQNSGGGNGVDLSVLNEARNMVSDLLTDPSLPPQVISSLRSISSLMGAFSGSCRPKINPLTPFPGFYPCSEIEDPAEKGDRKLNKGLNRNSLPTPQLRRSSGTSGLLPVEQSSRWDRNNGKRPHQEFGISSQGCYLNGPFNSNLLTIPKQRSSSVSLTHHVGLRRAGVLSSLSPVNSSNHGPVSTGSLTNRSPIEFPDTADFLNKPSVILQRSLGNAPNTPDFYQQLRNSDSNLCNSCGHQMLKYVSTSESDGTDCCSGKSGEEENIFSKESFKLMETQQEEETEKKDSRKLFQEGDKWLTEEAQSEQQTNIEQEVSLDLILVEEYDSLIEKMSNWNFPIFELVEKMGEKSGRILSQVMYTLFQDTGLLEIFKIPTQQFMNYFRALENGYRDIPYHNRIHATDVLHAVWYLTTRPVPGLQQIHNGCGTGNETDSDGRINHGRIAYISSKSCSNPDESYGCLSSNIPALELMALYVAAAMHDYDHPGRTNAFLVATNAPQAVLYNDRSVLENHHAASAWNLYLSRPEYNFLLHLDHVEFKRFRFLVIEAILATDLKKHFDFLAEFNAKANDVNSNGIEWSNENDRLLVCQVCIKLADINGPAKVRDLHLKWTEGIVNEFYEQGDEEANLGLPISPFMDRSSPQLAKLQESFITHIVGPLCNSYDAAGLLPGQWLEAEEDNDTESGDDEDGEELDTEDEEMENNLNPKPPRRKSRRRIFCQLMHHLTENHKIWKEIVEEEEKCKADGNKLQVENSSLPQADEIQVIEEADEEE

| Structure (SMILES) | IC50 |
| --- | --- |
| C[C@@H]1CC(=O)NN=C1c1ccc(Cl)c(Cl)c1 | 14 nM |
| CC1CC(=O)NN=C1c1ccc(N2CCOCC2)cc1 (racemic) | 260 nM |
| C[C@@H]1CC(=O)NN=C1c1ccc(N2CCN(C)CC2)cc1 | 3500 nM |
| CC(=O)Nc1ccc(C2=NNC(=O)C[C@H]2C)cc1Cl | 10 nM |
| CCN(CC)c1ccc(C2=NNC(=O)CC2C)cc1[N+](=O)[O-] (centres undefined) | 100 nM |

Test system: A549
Assay: Cytotoxicity against human A549 cells assessed as cell growth inhibition upto 10 uM measured after 3 days by […] reagent based assay
Conditions: time 72.0 hrs

| Structure (SMILES) | Activity |
| --- | --- |
| C[C@@H]1CC(=O)NN=C1c1ccc(-c2cncnc2)cc1 | inactive |
| C[C@@H]1CC(=O)NN=C1c1ccc(Cl)c(Cl)c1 | inactive |
| CCN(CC)c1ccc(C2=NNC(=O)CC2C)cc1 (racemic) | inactive |
| CC1CC(=O)NN=C1c1ccc(N2CCOCC2)c(F)c1 (racemic) | inactive |
| CC1CC(=O)NN=C1c1ccc(N2CCOCC2)cc1 (racemic) | inactive |
| C[C@@H]1CC(=O)NN=C1c1ccc(Cl)cc1 | inactive |
| C[C@@H]1CC(=O)NN=C1c1ccc(N2CCN(C)CC2)cc1 | inactive |
| CC1CC(=O)NN=C1c1ccc(F)c(F)c1 (racemic) | inactive |
| CC(=O)Nc1ccc(C2=NNC(=O)C[C@H]2C)cc1Cl | inactive |
| CCN(CC)c1ccc(C2=NNC(=O)CC2C)cc1[N+](=O)[O-] (centres undefined) | inactive |

Test system: not listed separately
Assay: Stability in mouse plasma assessed as parent compound remaining after 5 hrs
Assay type: ADME, cell-free
Conditions: read-out: Stability
Procedure, shortened: as §4

| Structure (SMILES) | remaining at 5 h |
| --- | --- |
| C[C@@H]1CC(=O)NN=C1c1ccc(-c2cncnc2)cc1 | 108% |
| CCN(CC)c1ccc(C2=NNC(=O)CC2C)cc1 (racemic) | 96% |
| CC1CC(=O)NN=C1c1ccc(N2CCOCC2)c(F)c1 (racemic) | 101% |
| CC1CC(=O)NN=C1c1ccc(N2CCOCC2)cc1 (racemic) | 105% |
| C[C@@H]1CC(=O)NN=C1c1ccc(Cl)cc1 | 86% |
| CC1CC(=O)NN=C1c1ccc(F)c(F)c1 (racemic) | 96% |
| CCN(CC)c1ccc(C2=NNC(=O)CC2C)cc1[N+](=O)[O-] (centres undefined) | 87% |

Test system: HeLa
Assay: Cytotoxicity against human HeLa cells assessed as cell growth inhibition measured after 48 hrs by […] reagent based assay
Assay type: functional
Conditions: not given

| Structure (SMILES) | EC50 |
| --- | --- |
| C[C@@H]1CC(=O)NN=C1c1ccc(-c2cncnc2)cc1 | 13 nM |
| C[C@@H]1CC(=O)NN=C1c1ccc(Cl)c(Cl)c1 | 4.5 nM |
| CCN(CC)c1ccc(C2=NNC(=O)CC2C)cc1 (racemic) | 8.8 nM |
| CC1CC(=O)NN=C1c1ccc(N2CCOCC2)c(F)c1 (racemic) | 2.8 nM |
| CC1CC(=O)NN=C1c1ccc(N2CCOCC2)cc1 (racemic) | 36 nM |
| C[C@@H]1CC(=O)NN=C1c1ccc(Cl)cc1 | 33 nM |
| C[C@@H]1CC(=O)NN=C1c1ccc(N2CCN(C)CC2)cc1 | 310 nM |
| CC1CC(=O)NN=C1c1ccc(F)c(F)c1 (racemic) | 64 nM |
| CC(=O)Nc1ccc(C2=NNC(=O)C[C@H]2C)cc1Cl | 24 nM |

Molecular target: Ribonuclease SLFN12 (Homo sapiens) (UniProt Q8IYM2)
Assay: Stabilization of PDE3A/V5-epitope tagged SLFN12 interaction in human HeLa cells at 10 uM incubated for 8 hrs by immunoblotting analysis
Assay type: cell-based
Conditions: not given
Procedure, shortened: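 HeLa cells transfected with a plasmid expressing V5-tagged SLFN12, then exposed to 10 µM compound for 8 h. Lysates immunoprecipitated with anti-PDE3A antibody for endogenous PDE3A. Co-precipitated SLFN12-V5 detected by immunoblot with anti-V5 antibody.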

Ribonuclease SLFN12 (Homo sapiens), sequence (Q8IYM2 whole entry): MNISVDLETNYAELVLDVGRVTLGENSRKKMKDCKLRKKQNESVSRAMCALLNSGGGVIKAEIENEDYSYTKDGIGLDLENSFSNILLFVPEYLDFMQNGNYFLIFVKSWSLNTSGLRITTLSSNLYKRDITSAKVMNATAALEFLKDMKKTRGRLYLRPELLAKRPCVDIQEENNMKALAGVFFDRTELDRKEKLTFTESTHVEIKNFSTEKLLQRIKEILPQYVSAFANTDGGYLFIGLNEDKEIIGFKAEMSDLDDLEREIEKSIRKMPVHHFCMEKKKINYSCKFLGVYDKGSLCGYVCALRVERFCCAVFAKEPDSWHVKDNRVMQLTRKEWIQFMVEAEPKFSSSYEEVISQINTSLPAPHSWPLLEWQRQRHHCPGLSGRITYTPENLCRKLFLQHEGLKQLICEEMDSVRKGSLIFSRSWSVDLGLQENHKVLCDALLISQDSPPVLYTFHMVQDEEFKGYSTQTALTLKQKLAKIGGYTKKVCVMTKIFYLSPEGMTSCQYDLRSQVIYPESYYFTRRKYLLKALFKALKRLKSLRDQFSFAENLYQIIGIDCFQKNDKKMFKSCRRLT

| Structure (SMILES) | Activity |
| --- | --- |
| CCN(CC)c1ccc(C2=NNC(=O)CC2C)cc1[N+](=O)[O-] (centres undefined) | Active |

Test system: not listed separately
Assay: Selectivity ratio, ratio of IC50 for human PDE3A to EC50 for cytotoxicity against human HeLa cells
Conditions: not given

| Structure (SMILES) | Ratio IC50/EC50 |
| --- | --- |
| C[C@@H]1CC(=O)NN=C1c1ccc(Cl)c(Cl)c1 | 2.4 |
| CC1CC(=O)NN=C1c1ccc(N2CCOCC2)cc1 (racemic) | 2.4 |
| C[C@@H]1CC(=O)NN=C1c1ccc(N2CCN(C)CC2)cc1 | 2.4 |
| CC(=O)Nc1ccc(C2=NNC(=O)C[C@H]2C)cc1Cl | 0.38 |

Molecular target: cGMP-inhibited 3',5'-cyclic phosphodiesterase 3A (Homo sapiens, UniProt Q14432)
Assay: Inhibition of human N-terminal His-GST-tagged recombinant PDE3A (669-end residues) using fluorescent labelled cAMP as substrate
Conditions: not given

cGMP-inhibited 3',5'-cyclic phosphodiesterase 3A, sequence (Q14432 whole entry): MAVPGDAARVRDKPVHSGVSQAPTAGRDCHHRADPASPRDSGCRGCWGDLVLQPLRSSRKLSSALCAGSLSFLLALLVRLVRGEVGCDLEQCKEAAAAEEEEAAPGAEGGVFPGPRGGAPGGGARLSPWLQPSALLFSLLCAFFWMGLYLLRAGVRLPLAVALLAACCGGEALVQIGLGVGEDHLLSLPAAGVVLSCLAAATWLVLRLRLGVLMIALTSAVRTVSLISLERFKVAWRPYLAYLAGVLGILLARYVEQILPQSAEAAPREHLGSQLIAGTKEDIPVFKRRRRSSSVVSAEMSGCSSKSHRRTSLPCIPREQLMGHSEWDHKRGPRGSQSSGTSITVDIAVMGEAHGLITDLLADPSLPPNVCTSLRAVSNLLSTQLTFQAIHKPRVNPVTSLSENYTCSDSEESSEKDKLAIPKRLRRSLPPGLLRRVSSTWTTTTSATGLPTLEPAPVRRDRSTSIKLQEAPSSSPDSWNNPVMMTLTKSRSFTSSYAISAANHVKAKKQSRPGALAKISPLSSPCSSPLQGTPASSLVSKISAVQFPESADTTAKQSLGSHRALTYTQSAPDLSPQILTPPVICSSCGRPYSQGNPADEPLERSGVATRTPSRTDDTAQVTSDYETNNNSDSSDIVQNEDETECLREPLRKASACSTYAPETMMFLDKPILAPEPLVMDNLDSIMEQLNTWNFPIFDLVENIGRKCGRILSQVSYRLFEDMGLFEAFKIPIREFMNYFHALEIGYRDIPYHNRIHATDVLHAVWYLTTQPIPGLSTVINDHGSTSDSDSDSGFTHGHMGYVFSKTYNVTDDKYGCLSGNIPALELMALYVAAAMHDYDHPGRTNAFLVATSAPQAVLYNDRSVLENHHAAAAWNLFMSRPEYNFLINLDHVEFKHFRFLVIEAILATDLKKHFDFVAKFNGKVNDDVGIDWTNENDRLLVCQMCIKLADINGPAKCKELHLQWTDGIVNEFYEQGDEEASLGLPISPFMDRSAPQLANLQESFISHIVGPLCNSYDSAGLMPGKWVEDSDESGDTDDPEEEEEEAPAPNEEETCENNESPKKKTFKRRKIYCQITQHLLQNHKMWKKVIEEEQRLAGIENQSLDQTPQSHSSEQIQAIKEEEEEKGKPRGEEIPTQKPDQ

| Structure (SMILES) | IC50 |
| --- | --- |
| C[C@@H]1CC(=O)NN=C1c1ccc(Cl)c(Cl)c1 | 8 nM |
| CC1CC(=O)NN=C1c1ccc(N2CCOCC2)cc1 (racemic) | 120 nM |
| C[C@@H]1CC(=O)NN=C1c1ccc(N2CCN(C)CC2)cc1 | 2000 nM |
| CC(=O)Nc1ccc(C2=NNC(=O)C[C@H]2C)cc1Cl | 8 nM |
| CCN(CC)c1ccc(C2=NNC(=O)CC2C)cc1[N+](=O)[O-] (centres undefined) | 25 nM |

Test system: IMR-90
Assay: Cytotoxicity against human IMR-90 cells assessed as cell growth inhibition upto 10 uM measured after 48 hrs by […] reagent based assay
Assay type: functional
Conditions: not given
Procedure, shortened: as §2

| Structure (SMILES) | Activity |
| --- | --- |
| C[C@@H]1CC(=O)NN=C1c1ccc(-c2cncnc2)cc1 | inactive |
| CC1CC(=O)NN=C1c1ccc(N2CCOCC2)cc1 (racemic) | inactive |
| C[C@@H]1CC(=O)NN=C1c1ccc(Cl)cc1 | inactive |
| CCN(CC)c1ccc(C2=NNC(=O)CC2C)cc1[N+](=O)[O-] (centres undefined) | inactive |

Test system: not listed separately
Assay: Microsomal stability in mouse liver microsomes assessed as parent compound remaining at 1 uM measured after 1 hr in presence of NADPH by UHPLC-MS analysis
Assay type: ADME, Microsome
Conditions: read-out: Stability
Procedure, shortened: as §1

| Structure (SMILES) | remaining at 1 h, 1 µM |
| --- | --- |
| C[C@@H]1CC(=O)NN=C1c1ccc(-c2cncnc2)cc1 | 105% |
| CCN(CC)c1ccc(C2=NNC(=O)CC2C)cc1 (racemic) | 26% |
| CC1CC(=O)NN=C1c1ccc(N2CCOCC2)c(F)c1 (racemic) | 102% |
| CC1CC(=O)NN=C1c1ccc(N2CCOCC2)cc1 (racemic) | 99% |
| C[C@@H]1CC(=O)NN=C1c1ccc(Cl)cc1 | 92% |
| CC1CC(=O)NN=C1c1ccc(F)c(F)c1 (racemic) | 82% |
| CCN(CC)c1ccc(C2=NNC(=O)CC2C)cc1[N+](=O)[O-] (centres undefined) | 23% |

Test system: not listed separately
Assay: Plasma protein binding in human incubated for 5 hrs by UPLC-MS method
Assay type: ADME, cell-free
Conditions: read-out: PPB (converted)
Procedure, shortened: as §3

| Structure (SMILES) | fraction unbound at 5 h |
| --- | --- |
| C[C@@H]1CC(=O)NN=C1c1ccc(-c2cncnc2)cc1 | 0.44 |
| CCN(CC)c1ccc(C2=NNC(=O)CC2C)cc1 (racemic) | 0.1 |
| CC1CC(=O)NN=C1c1ccc(N2CCOCC2)c(F)c1 (racemic) | 0.43 |
| CC1CC(=O)NN=C1c1ccc(N2CCOCC2)cc1 (racemic) | 0.53 |
| C[C@@H]1CC(=O)NN=C1c1ccc(Cl)cc1 | 0.13 |
| CC1CC(=O)NN=C1c1ccc(F)c(F)c1 (racemic) | 0.44 |
| CCN(CC)c1ccc(C2=NNC(=O)CC2C)cc1[N+](=O)[O-] (centres undefined) | 0.13 |

Reference: ChEMBL document CHEMBL5260844, “Optimization of PDE3A Modulators for SLFN12-Dependent Cancer Cell Killing” (ACS Med Chem Lett, 2019)
